Results: ChEMBL document CHEMBL1124344, “5-Piperazinylalkyl-2(3H)-oxazolones with neuroleptic activity” (J Med Chem, 1989)

What was measured:
Mus musculus [1] = assay: Inhibition of spontaneous motor activity in mice, by administering perorally at a dose of 90 mg/kg; type: functional; conditions: route oral
How it was run: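 Mice fasted overnight, then dosed orally with compound (weighed as base) suspended in arabic gum, 10 mL/kg, with vehicle controls; 1 h pretreatment for screening tests, 1 or 5 h for others. Groups of five; locomotor activity counted 10 min in photocell activity cage, at least two groups per dose. ED50 = dose giving 50% inhibition versus controls, by probit analysis.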

Mus musculus [2] = assay: Inhibition of amphetamine-induced hypermobility in mice following p.o. administration.; type: functional; conditions: po
How it was run: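 Compounds were given orally to male mice (gum arabic suspension, 10 mL/kg, fasted) in groups of five. Amphetamine 4 mg/kg ip followed 30 min later. After another 10 min, motility was recorded for 15 min with a photocell actophotometer. ED50, by probit analysis, is the dose giving 50% reduction against controls.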

Rattus norvegicus [3] = assay: Activity to evoke catalepsy in rats, by administering perorally at a dose of 90 mg/kg; type: functional; conditions: route oral
How it was run: (§1)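 Rats fasted overnight and given oral doses in arabic gum suspension (10 mL/kg), 1 h before screening or 1 and 5 h before profile testing. Forelegs placed on a horizontal bar 7 cm high, three times at 5-min intervals. Immobility of at least 15 s counts as catalepsy. ED50 is the dose giving catalepsy in 50% of rats, by probit analysis. Parenthetical entries give the maximal dose and percent activity.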

[4] = Lethal dose in mice (LD50) following i.p. dosing; type: toxicity, organism-based; conditions: mouse, in vivo, ip
How it was run: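 Acute toxicity tested in mice by the intraperitoneal route. LD50 is the dose killing 50% of treated mice, computed by Finney probit analysis; values are approximate.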

Rattus norvegicus [5] = assay: Antagonistic activity against apomorphine-induced stereotypy in rats, by administering perorally at a dose of 90 mg/kg; type: functional; conditions: route oral
How it was run: (§2)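 Male rats fasted overnight and given oral doses in arabic gum suspension (10 mL/kg) 1 h, or 1 and 5 h, before challenge. Apomorphine 3 mg/kg iv, with stereotypy observed 20 min later. ED50 is the dose inhibiting stereotypy in 50% of rats, per Janssen's method. Parenthetical entries give the maximal dose and percent activity.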

Rattus norvegicus [6] = assay: Activity to evoke catalepsy in rats, by administering perorally at a dose of 60 mg/kg; type: functional; conditions: route oral; how it was run: as §1
Mus musculus [7] = assay: Inhibition of spontaneous motor activity in mice, by administering perorally; type: functional; conditions: po
How it was run: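 Mice in groups of five were dosed orally with gum arabic suspensions at 10 mL/kg after an overnight fast, with a vehicle control group. Locomotion was counted for 10 min in a photocell activity cage, in at least two groups per dose. ED50, by probit analysis, is the dose giving 50% inhibition against controls.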

Rattus norvegicus [8] = assay: Antagonistic activity against apomorphine-induced stereotypy in rats, by administering perorally at a dose of 60 mg/kg; type: functional; conditions: route oral; how it was run: as §2

Row | SMILES | inhibition in vivo at 90 mg/kg (Mus musculus [1]) | ED50 (Mus musculus [2]) | inhibition in vivo at 90 mg/kg (Rattus norvegicus [3]) | LD50 [4] | inhibition in vivo at 90 mg/kg (Rattus norvegicus [5]) | inhibition in vivo at 60 mg/kg (Rattus norvegicus [6]) | ED50 (Mus musculus [7]) | inhibition in vivo at 60 mg/kg (Rattus norvegicus [8])
1 | Oc1nc(-c2ccc(F)cc2)c(CCN2CCN(c3cc(Cl)ccc3Cl)CC2)o1 | 45% | 10 mg/kg | 0% | 750 mg/kg | 0% |  |  | 
2 | Cc1ccccc1N1CCN(CCc2oc(O)nc2-c2ccc(F)cc2)CC1 |  | 8.6 mg/kg |  | 250 mg/kg |  | 0% | 6.3 mg/kg | 0%
